Usually inhibition in vivo stands for the relative decrease from the control value, in per cent.

Assay [1] relates to Rattus norvegicus. Briefly: Adjuvant arthritic activity in rat uninjected leg on day 16 tested at 50 mg/kg perorally. In kind it is functional. To be noted: 384 h, route oral. Put shortly: (§1)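 Rats received oral doses daily from the day of adjuvant injection for 17 days, skipping days 4, 5, 11 and 12. Leg volumes were compared with those of an arthritic vehicle-control group. Significance was judged by Student's t test.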

The test system of assay [2] is Rattus norvegicus. Briefly: Adjuvant arthritic activity in rat injected leg on day 16 tested at 50 mg/kg perorally. The class given is functional. To be noted: 384 h, route oral. In outline: as §1
Assay [3] deals with Rattus norvegicus. Briefly: Adjuvant arthritic activity in rat injected leg on day 3 tested at 50 mg/kg perorally. To be noted: 72 h, route oral. The class given is functional. Put shortly:
as §1

Assay [4] has as its system Mus musculus. Briefly: Cutaneous oxazolone induced contact sensitivity in mouse and percent stimulation in right hind paw was determined at a dose 25 mg/kg perorally. The settings on record: route oral.
The subject of assay [5] is Rattus norvegicus. Briefly: Adjuvant arthritic activity in rat injected leg on day 3 tested at 50 mg/kg perorally. To be noted: 72 h, route oral. The class given is functional. In outline:
as §1

Assay [6] deals with Rattus norvegicus. Briefly: Adjuvant arthritic activity in rat uninjected leg on day 16 tested at 50 mg/kg perorally. In kind it is functional. The settings on record: 384 h, route oral. In outline: as §1
The subject of assay [7] is Rattus norvegicus. Briefly: Adjuvant arthritic activity in rat injected leg on day 16 tested at 50 mg/kg perorally. The class given is functional. The settings on record: 384 h, route oral. Put shortly:
as §1

The test system of assay [8] is Mus musculus. Briefly: Cutaneous oxazolone induced contact sensitivity in mouse and percent stimulation in right hind paw was determined at a dose 25 mg/kg perorally. The settings on record: route oral.
The subject of assay [9] is Rattus norvegicus. Briefly: Adjuvant arthritic activity in rat uninjected leg on day 16 tested at 20 mg/kg perorally. In kind it is functional. The settings on record: 384 h, route oral. Put shortly: as §1
Assay [10] relates to Rattus norvegicus. Briefly: Adjuvant arthritic activity in rat injected leg on day 16 tested at 20 mg/kg perorally. The class given is functional. The settings on record: 384 h, route oral. In outline:
as §1

Assay [11] concerns Mus musculus. Briefly: Cutaneous oxazolone induced contact sensitivity in mouse and percent stimulation in right hind paw was determined at a dose 20 mg/kg perorally. The settings on record: route oral.

For the molecule `CSc1ccc(-c2nc3n(c2-c2ccncc2)CCS3)cc1`, the inhibition in vivo at 50 mg/kg in the assay with Rattus norvegicus [1] stood at 16%; in the assay with Rattus norvegicus [2], 12%; in the assay on Rattus norvegicus [3] it was 16%. In addition, the Stimulation in the assay with Mus musculus [4] was determined as 19%.

Turning to `c1cc(-c2nc3n(c2-c2ccncc2)CCS3)ccn1`, the inhibition in vivo at 50 mg/kg was -3% in the assay on Rattus norvegicus [1], -4% in the assay on Rattus norvegicus [5] and 7% with Rattus norvegicus [2].

Turning to `Fc1ccc(-c2c(-c3ccncc3)nc3n2CCS3)cc1`, the inhibition in vivo at 50 mg/kg is -9% with Rattus norvegicus [1], 4% with Rattus norvegicus [2] and -2% in the assay on Rattus norvegicus [3]. Also, the Stimulation in the assay with Mus musculus [4] amounted to 15%.

Consider `COc1ccc(-c2nc3n(c2-c2ccc(OC)cc2)CCS3)cc1`, for which the inhibition in vivo at 50 mg/kg in the assay with Rattus norvegicus [6] came out at 29%; in the assay with Rattus norvegicus [5], 25%; in the assay on Rattus norvegicus [7], 36%. Also, the Stimulation in the assay on Mus musculus [8] is reported as 194%.

For `Fc1ccc(-c2nc3n(c2-c2ccncc2)CCS3)cc1`, the inhibition in vivo at 50 mg/kg in the assay with Rattus norvegicus [6] stood at 44%; in the assay on Rattus norvegicus [7], 38%; with Rattus norvegicus [3], 27%. The Stimulation in the assay with Mus musculus [8] turned out to be 69%.

Turning to `CSc1ccc(-c2c(-c3ccncc3)nc3n2CCS3)cc1`, the inhibition in vivo at 50 mg/kg was -18% in the assay on Rattus norvegicus [6], 8% with Rattus norvegicus [2] and 7% in the assay on Rattus norvegicus [3]. In addition, in the assay on Mus musculus [4], the Stimulation is listed as 19%.

In the case of `COc1ccc(-c2c(-c3ccncc3)nc3n2CCS3)cc1`, the inhibition in vivo at 50 mg/kg is -37% in the assay with Rattus norvegicus [6], 1% in the assay with Rattus norvegicus [2] and 0% in the assay with Rattus norvegicus [3]. Further, the Stimulation in the assay on Mus musculus [4] stood at 42%.

For `COc1ccc(-c2nc3n(c2-c2ccncc2)CCS3)cc1`, the inhibition in vivo at 50 mg/kg in the assay with Rattus norvegicus [1] worked out at 21%; with Rattus norvegicus [2], 20%; with Rattus norvegicus [3], 15%. For the same molecule, the Stimulation with Mus musculus [4] amounted to 59%.

Consider `c1ccc([C@H]2CN3CCSC3=N2)cc1` [LEVAMISOLE], for which the values for the inhibition in vivo at 50 mg/kg with Rattus norvegicus [1], in the assay on Rattus norvegicus [2] and in the assay on Rattus norvegicus [3] were 1%, -2% and 0%, respectively. Moreover, the Stimulation in the assay with Mus musculus [4] was found to be 230%.

Turning to `C[C@]12C=CC(=O)C=C1CC[C@@H]1[C@@H]2[C@@H](O)C[C@@]2(C)[C@H]1CC[C@]2(O)C(=O)CO` [PREDNISOLONE], the values for the inhibition in vivo at 20 mg/kg in the assay with Rattus norvegicus [9] and in the assay with Rattus norvegicus [10] were 54% and 42%, respectively. Moreover, in the assay on Rattus norvegicus [3], the inhibition in vivo at 50 mg/kg is 28%. Besides, the Stimulation in the assay on Mus musculus [11] is -12%.

These data come from ChEMBL document CHEMBL1122599, “Antiinflammatory activity of 5,6-diaryl-2,3-dihydroimidazo[2,1-b]thiazoles. Isomeric 4-pyridyl and 4-substituted phenyl derivatives” (1984).
